In ChEMBL document CHEMBL4270533, “Lipidated α/α-AA heterogeneous peptides as antimicrobial agents” (Eur J Med Chem, 2018):
Converted amounts (≈) assume the structure as drawn.

Tests used:
Klebsiella pneumoniae = assay: Antimicrobial activity against Klebsiella pneumoniae ATCC 13383 after 18 hrs; type: functional; conditions: ATCC 13383, 18 h
How it was run: (§1)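 Broth microdilution. Bacteria grown overnight in trypticase soy broth at 37 °C with shaking, then regrown to mid-log phase. 10^6 CFU/mL mixed 1:1 with peptide (100 to 0.5 μg/mL) and incubated 18 h at 37 °C. MIC taken as the lowest concentration inhibiting growth by OD600. Untreated bacteria served as control. Three experiments, each in duplicate.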

Enterococcus faecalis = assay: Antimicrobial activity against vancomycin-resistant Enterococcus faecalis ATCC 700802 after 18 hrs; type: functional; conditions: ATCC 700802, 18 h
How it was run: (§2)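 Broth microdilution. A colony was grown overnight in trypticase soy broth at 37 °C with shaking, then regrown to mid-log phase. 10^6 CFU/mL inoculum was mixed 1:1 with peptide dilutions (100 to 0.5 μg/mL) and incubated 18 h at 37°C. Read at OD600; MIC is the lowest concentration inhibiting growth. Three experiments, each in duplicate.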

Staphylococcus aureus = assay: Antimicrobial activity against methicillin-resistant Staphylococcus aureus ATCC 33591 after 18 hrs; type: functional; conditions: ATCC 33591, 18 h; how it was run: as §2
Escherichia coli [1] = assay: Antimicrobial activity against Escherichia coli JM109 after 18 hrs; type: functional; conditions: JM109, 18 h; how it was run: as §1
[2] = Hemolytic activity in human RBC after 1 hr; type: ADME, cell-based, Erythrocyte; conditions: red blood cells (erythrocytes)
How it was run: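 Fresh human erythrocytes, PBS-washed (1000g, 10 min), as a 5% v/v suspension mixed 1:1 with two-fold compound dilutions. Incubated 1 h at 37 °C, then centrifuged. Supernatant hemoglobin read at 540 nm. PBS served as 0% lysis and 0.1% Triton X-100 as 100% lysis; % hemolysis computed relative to these.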

[3] = Selectivity ratio of HC50 for hemolytic activity in human RBC to MIC for methicillin-resistant Staphylococcus aureus ATCC 33591; type: toxicity; conditions: red blood cells (erythrocytes)
[4] = test system: Staphylococcus epidermidis; assay: Antimicrobial activity against methicillin-resistant Staphylococcus epidermidis RP62A after 18 hrs; type: functional; how it was run: as §2
Escherichia coli [5] = assay: Bactericidal activity against Escherichia coli assessed as time required for bacterial kill at 12.5 ug/ml by time kill assay; type: functional
Escherichia coli [6] = assay: Bactericidal activity against Escherichia coli assessed as time required for bacterial kill at 25 to 50 ug/ml by time kill assay; type: functional

Compound	MIC (Klebsiella pneumoniae)	MIC (Enterococcus faecalis)	MIC (Staphylococcus aureus)	MIC (Escherichia coli [1])	HC50 at 1 h [2]	selectivity ratio [3]	MIC [4]	Time (Escherichia coli [5])	Time (Escherichia coli [6])
CCCCCCCCCCCCCCCC(=O)N[C@@H](CCCCN)C(=O)NCCN(C(=O)CCc1ccccc1)[C@@H](CCCCN)C(N)=O	6 to 12 mg/L (≈ 8.73 to 17.5 µM)	6 to 12 mg/L (≈ 8.73 to 17.5 µM)	1.5 to 3 mg/L (≈ 2.18 to 4.37 µM)	1.5 to 3 mg/L (≈ 2.18 to 4.37 µM)	31.2 µg/mL	10.4	3 to 6 mg/L (≈ 4.37 to 8.73 µM)		
CCCCCCCCCCCCCCCC(=O)N[C@@H](CCCCN)C(=O)NCCN(C(=O)CCc1ccccc1)[C@@H](CCCCN)C(=O)NCCN(C(=O)CCc1ccccc1)[C@@H](CCCCN)C(N)=O	> 25 mg/L	> 25 mg/L	< 3 mg/L	1.5 to 3 mg/L (≈ 1.51 to 3.03 µM)	31.2 µg/mL	10.4	> 25 mg/L		
CCCCCCCCCCCC(=O)N[C@@H](CCCCN)C(=O)NCCN(C(=O)CCc1ccccc1)[C@@H](CCCCN)C(N)=O	> 25 mg/L	> 25 mg/L	> 25 mg/L	> 25 mg/L			> 25 mg/L		
CCCCCCCCCC(=O)N[C@@H](CCCCN)C(=O)NCCN(C(=O)CCc1ccccc1)[C@@H](CCCCN)C(N)=O	> 25 mg/L	> 25 mg/L	> 25 mg/L	> 25 mg/L			> 25 mg/L		
CCCCCCCCCCCCCC(=O)N[C@@H](CCCCN)C(=O)NCCN(C(=O)CCc1ccccc1)[C@@H](CCCCN)C(N)=O	> 25 mg/L	> 25 mg/L	12 to 25 mg/L (≈ 18.2 to 37.9 µM)	6 to 12 mg/L (≈ 9.11 to 18.2 µM)			> 25 mg/L		
CCCCCCCC(=O)N[C@@H](CCCCN)C(=O)NCCN(C(=O)CCc1ccccc1)[C@@H](CCCCN)C(N)=O	> 25 mg/L	> 25 mg/L	> 25 mg/L	> 25 mg/L			> 25 mg/L		
CCCCCC(=O)N[C@@H](CCCCN)C(=O)NCCN(C(=O)CCc1ccccc1)[C@@H](CCCCN)C(N)=O	> 25 mg/L	> 25 mg/L	> 25 mg/L	> 25 mg/L			> 25 mg/L		
CCCCCCCCCCCCCCCC(=O)NCCN(C(=O)CCc1ccccc1)[C@@H](CCCCN)C(N)=O	> 25 mg/L	> 25 mg/L	25 mg/L (≈ 44.7 µM)	> 25 mg/L			> 25 mg/L		
CCCCCCCCCCCCCCCC(=O)N[C@@H](CCCCN)C(=O)NCCN(C(=O)CCCN)[C@@H](Cc1ccccc1)C(N)=O	3 mg/L (≈ 4.55 µM)			3 mg/L (≈ 4.55 µM)	125 µg/mL			120 min	60 min
CCCCCCCCCCCCCCCC(=O)N[C@@H](CCCCN)C(=O)NCCN(C(=O)CCc1ccccc1)[C@@H](CCCCN)C(=O)NCCN(C(=O)CCc1ccccc1)[C@@H](CCCCN)C(=O)NCCN(C(=O)CCc1ccccc1)[C@@H](CCCCN)C(N)=O	> 25 mg/L	6 to 12 mg/L (≈ 4.64 to 9.27 µM)	1.5 to 3 mg/L (≈ 1.16 to 2.32 µM)	1.5 to 3 mg/L (≈ 1.16 to 2.32 µM)	250 µg/mL	83	3 to 6 mg/L (≈ 2.32 to 4.64 µM)		
